Among the data in ChEMBL document CHEMBL1127616, “Synthesis, structural characterization, and antitumor properties of a novel class of large-ring platinum(II) chelate complexes incorporating the cis-1,4-diaminocyclohexane ligand in a unique locked boat conformation” (J Med Chem, 1994) are Survivors, Ratio and Weight change values, retold here.

Common to all, as to type: functional, organism-based
Common to all, as to details: Mus musculus

In test [1] the test system is L1210. Put plainly: Tested for the ratio of number of survivors / total number after 60 days at the dose of 6.0 mg/kg per injection against murine leukemia L1210 experiment 1. The method in brief:
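CD2F1 (Balb/c × DBA/2F1) mice, 18–22 g, randomized and inoculated IP with counted leukemia cells on day 0, then re-randomized. Three IP treatments, dissolved in 0.9% saline and dosed on average cage weight, with dose in mg/kg per injection across a full toxic-to-ineffective range. Median life span and %T/C were recorded. Survivors at 60 days were counted as cured and excluded from %T/C.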

The subject of test [2] is L1210. Kind of test: Tested for the ratio of treated and control against solid tumor murine L1210 Pt-resistant leukemia 5.0 mg/kg per injection in experiment 2; T/C. The method in brief: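 Murine leukemia life span assay in CD2F1 (Balb/c × DBA/2F1) mice, 18–22 g, randomized, with IP tumor cell inoculation on day 0. Depending on the model, the inoculum was 1 × 10^4 cells with IP dosing on days 3, 7 and 11, or 1 × 10^6 cells with IP dosing on days 1, 5 and 9. Drug was given in 0.9% saline, mg/kg per injection, by average cage weight. Read-outs were median day of death and %T/C. Mice alive 60 days after treatment counted as cured and were excluded.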

The test system of test [3] is L1210. Put plainly: Tested for in vivo weight change against murine L1210 leukemia at the dose of 2.5 mg/kg per injection in experiment 2. The essentials: (§1)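 Leukemia life-span assays used CD2F1 (Balb/c × DBA/2F1) mice weighing 18–22 g. Cells were inoculated IP on day 0, and compounds in 0.9% saline were given IP, dosed by average cage weight. Weight change is the difference in mean group weight between the last and first treatment days.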

Test [4] relates to L1210. Kind of test: Tested for in vivo weight change against murine L1210 Pt-resistant leukemia at the dose of 1.6 mg/kg per injection in experiment 2. The essentials: as §1

As for CISPLATIN, in the test on L1210 [1], the Survivors stood at 1. In the test on L1210 [2], the Ratio was 107%.
Take [Pt(cis-1,4-dach)CL2]: the Weight change in the test with L1210 [3] is -1.9 g; with L1210 [4], 1.9 g.
